ChEMBL document CHEMBL4359825, “Synthesis of novel S-linked dihydroartemisinin derivatives and evaluation of their anticancer activity” (Eur J Med Chem, 2019)
Calls of active or inactive are those of the source. The rule behind the calls is not given here.

How the values were obtained:
PC-3 [1] = assay: Anticancer activity against human PC3 cells assessed as cell viability measured after 72 hrs by MTT assay (reference value: 100 +/- 18.8 %); assay type: functional; parameters: concentration or dose not given beside the values
MDA-MB-231 [2] = assay: Anticancer activity against human MDA-MB-231 cells assessed as cell viability measured after 72 hrs by MTT assay (reference value: 100 +/- 20.0 %); assay type: functional; parameters: concentration or dose not given beside the values
A549 = assay: Anticancer activity against human A549 cells assessed as cell viability measured after 72 hrs by MTT assay (reference value: 100 +/- 9.6 %); assay type: functional; parameters: concentration or dose not given beside the values
HeLa = assay: Anticancer activity against human HeLa cells assessed as cell viability measured after 72 hrs by MTT assay (reference value: 100 +/- 11.5 %); assay type: functional; parameters: concentration or dose not given beside the values
LNCaP = assay: Anticancer activity against human LNCAP cells assessed as cell viability measured after 72 hrs by MTT assay (reference value: 100 +/- 5.0 %); assay type: functional; parameters: concentration or dose not given beside the values
A-431 [3] = assay: Anticancer activity against human A431 cells assessed as cell viability measured after 72 hrs by MTT assay (reference value: 100 +/- 11.7 %); assay type: functional; parameters: concentration or dose not given beside the values
HepG2 [4] = assay: Anticancer activity against human HepG2 cells assessed as cell viability measured after 72 hrs by MTT assay (reference value: 100 +/- 6.5 %); assay type: functional; parameters: concentration or dose not given beside the values
MDA-MB-231 [5] = assay: Anticancer activity against human MDA-MB-231 cells assessed as reduction in cell viability measured after 72 hrs by MTT assay; assay type: functional, cell-based; details: MDA-MB-231, 72 h
PC-3 [6] = assay: Anticancer activity against human PC3 cells assessed as reduction in cell viability measured after 72 hrs by MTT assay; assay type: functional, cell-based; details: PC-3, 72 h
HepG2 [7] = assay: Anticancer activity against human HepG2 cells assessed as reduction in cell viability measured after 72 hrs by MTT assay; assay type: functional, cell-based; details: HepG2, 72 h
A-431 [8] = assay: Anticancer activity against human A431 cells assessed as reduction in cell viability measured after 72 hrs by MTT assay; assay type: functional, cell-based; details: A-431, 72 h
[9] = Elimination half-life in Sprague-Dawley rat at 10 mg/kg administered as iv bolus dose by EC-HPLC analysis; assay type: ADME, organism-based; details: in vivo, read-out: beta t1/2
[10] = Solubility of compound in water; assay type: physicochemical; details: buffer
PC-3 [11] = assay: Induction of apoptosis in human PC3 cells assessed as loss of cell morphology at 3 to 10 uM after 72 hrs by phase contrast microscopy; assay type: functional, cell-based
Method in brief: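 PC-3 cells in exponential growth exposed to 3 or 10 μM for 72 h, washed gently with PBS, and apoptotic morphology recorded by phase-contrast microscopy.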

PC-3 [12] = assay: Induction of apoptosis in human PC3 cells assessed as nuclear condensation at 3 to 10 uM after 72 hrs by Hoechst 33342 staining based fluorescence microscopy; assay type: functional, cell-based
Method in brief: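 PC-3 cells treated 72 h with 3 or 10 μM, stained with Hoechst 33342 for 15 min at room temperature in the dark, washed with PBS, and nuclei examined by fluorescence microscopy for condensation.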

PC-3 [13] = assay: Cell cycle arrest in human PC3 cells assessed as accumulation at S phase at 3 uM measured after 48 hrs by RNase/propidium iodide staining based flow cytometry analysis (reference value: 42.03 %); assay type: functional
PC-3 [14] = assay: Cell cycle arrest in human PC3 cells assessed as accumulation at G0/G1 phase at 3 uM measured after 48 hrs by RNase/propidium iodide staining based flow cytometry analysis (reference value: 35.13 %); assay type: functional
PC-3 [15] = assay: Cell cycle arrest in human PC3 cells assessed as accumulation at G0/G1 phase at 10 uM measured after 48 hrs by RNase/propidium iodide staining based flow cytometry analysis (reference value: 35.13 %); assay type: functional
PC-3 [16] = assay: Effect on Pin1 expression in human PC3 cells at 0.1 to 10 uM measured after 72 hrs by Western blot analysis; assay type: functional, cell-based
Method in brief: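 Western blot: PC-3 seeded 1.25 × 10^5/well, exposed to 0.1–10 μM for 72 h. Lysed in 2× SDS buffer and sonicated; 20–25 μg protein run on 12% SDS gel, transferred to PVDF, blocked in 5% BSA/TBST. Primary antibodies overnight, secondary 1 h; ECL detection, β-actin loading control.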

PC-3 [17] = assay: Anticlonogenic activity against human PC3 cells assessed as reduction in colony formation at 10 uM incubated for 72 hrs supplemented with fresh medium containing measured after 15 days by colony formation assay; assay type: functional, cell-based
Method in brief: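 Clonogenic assay: PC-3 seeded at 500 cells/well in six-well plates, allowed to adhere overnight, then treated. Medium and compound renewed every 72 h over 15 days. Colonies fixed with 3.7% formaldehyde for 20 min, stained with 0.4% crystal violet and counted. Three experiments, each in quadruplicate, expressed as fold change versus control.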

PC-3 [18] = assay: Cell cycle arrest in human PC3 cells assessed as accumulation at G2/M phase at 10 uM measured after 48 hrs by RNase/propidium iodide staining based flow cytometry analysis (reference value: 22.84 %); assay type: functional
PC-3 [19] = assay: Cell cycle arrest in human PC3 cells assessed as accumulation at S phase at 10 uM measured after 48 hrs by RNase/propidium iodide staining based flow cytometry analysis (reference value: 42.03 %); assay type: functional
PC-3 [20] = assay: Cell cycle arrest in human PC3 cells assessed as accumulation at G2/M phase at 3 uM measured after 48 hrs by RNase/propidium iodide staining based flow cytometry analysis (reference value: 22.84 %); assay type: functional

## COC(=O)CS[C@@H]1O[C@@H]2O[C@@]3(C)CC[C@H]4[C@H](C)CC[C@@H]([C@H]1C)[C@@]24OO3
PC-3 [1]
  Activity: 32%
MDA-MB-231 [2]
  Activity: 98%
A549
  Activity: 91%
HeLa
  Activity: 79%
LNCaP
  Activity: 60%
A-431 [3]
  Activity: 75%
HepG2 [4]
  Activity: 80%

## C[C@H]1[C@@H](Sc2ccc(C(=O)O)cc2)O[C@@H]2O[C@@]3(C)CC[C@H]4[C@H](C)CC[C@@H]1[C@@]24OO3
PC-3 [1]
  Activity: 32%
MDA-MB-231 [2]
  Activity: 64%
A549
  Activity: 76%
HeLa
  Activity: 55%
LNCaP
  Activity: 41%
A-431 [3]
  Activity: 31%
HepG2 [4]
  Activity: 45%

## C[C@H]1[C@H](Sc2ccc(Cl)cc2)O[C@@H]2O[C@@]3(C)CC[C@H]4[C@H](C)CC[C@@H]1[C@@]24OO3
PC-3 [1]
  Activity: 70%
MDA-MB-231 [2]
  Activity: 97%
A549
  Activity: 55%
HeLa
  Activity: 48%
LNCaP
  Activity: 37%
A-431 [3]
  Activity: 42%
HepG2 [4]
  Activity: 42%

## CCCCCCS[C@@H]1O[C@@H]2O[C@@]3(C)CC[C@H]4[C@H](C)CC[C@@H]([C@H]1C)[C@@]24OO3
PC-3 [1]
  Activity: 90%
MDA-MB-231 [2]
  Activity: 72%
A549
  Activity: 70%
HeLa
  Activity: 44%
LNCaP
  Activity: 36%
A-431 [3]
  Activity: 35%
HepG2 [4]
  Activity: 35%

## C[C@H]1[C@H](Sc2ccc([N+](=O)[O-])cc2)O[C@@H]2O[C@@]3(C)CC[C@H]4[C@H](C)CC[C@@H]1[C@@]24OO3
PC-3 [1]
  Activity: 50%
MDA-MB-231 [2]
  Activity: 98%
A549
  Activity: 70%
HeLa
  Activity: 50%
LNCaP
  Activity: 46%
A-431 [3]
  Activity: 44%
HepG2 [4]
  Activity: 56%

## C[C@H]1[C@@H](Sc2nnnn2C)O[C@@H]2O[C@@]3(C)CC[C@H]4[C@H](C)CC[C@@H]1[C@@]24OO3
PC-3 [1]
  Activity: 28%
MDA-MB-231 [2]
  Activity: 86%
A549
  Activity: 100%
HeLa
  Activity: 93%
LNCaP
  Activity: 97%
A-431 [3]
  Activity: 97%
HepG2 [4]
  Activity: 93%

## C[C@H]1[C@@H](Sc2ccc(Cl)cc2)O[C@@H]2O[C@@]3(C)CC[C@H]4[C@H](C)CC[C@@H]1[C@@]24OO3
PC-3 [1]
  Activity: 99%
MDA-MB-231 [2]
  Activity: 70%
A549
  Activity: 52%
HeLa
  Activity: 41%
LNCaP
  Activity: 37%
A-431 [3]
  Activity: 36%
HepG2 [4]
  Activity: 36%

## COC(=O)Cc1ccc(SC2O[C@@H]3O[C@@]4(C)CC[C@H]5[C@H](C)CC[C@@H]([C@H]2C)[C@@]35OO4)cc1 (stereo not given in full)
PC-3 [1]
  Activity: 31%
MDA-MB-231 [2]
  Activity: 96%
A549
  Activity: 74%
HeLa
  Activity: 43%
LNCaP
  Activity: 31%
A-431 [3]
  Activity: 52%
HepG2 [4]
  Activity: 67%

## C[C@H]1[C@H](Sc2nnnn2C)O[C@@H]2O[C@@]3(C)CC[C@H]4[C@H](C)CC[C@@H]1[C@@]24OO3
PC-3 [1]
  Activity: 47%
MDA-MB-231 [2]
  Activity: 75%
A549
  Activity: 89%
HeLa
  Activity: 95%
LNCaP
  Activity: 78%
A-431 [3]
  Activity: 87%
HepG2 [4]
  Activity: 95%

## CCCCCCS[C@H]1O[C@@H]2O[C@@]3(C)CC[C@H]4[C@H](C)CC[C@@H]([C@H]1C)[C@@]24OO3
PC-3 [1]
  Activity: 39%
MDA-MB-231 [2]
  Activity: 39%
MDA-MB-231 [5]
  IC50: 3.94 µM
PC-3 [6]
  IC50: 5.8 µM
A549
  Activity: 55%
HeLa
  Activity: 49%
LNCaP
  Activity: 46%
A-431 [3]
  Activity: 45%
HepG2 [7]
  IC50: 10.7 µM
HepG2 [4]
  Activity: 41%
A-431 [8]
  IC50: 3.99 µM

## C[C@H]1[C@@H](O)O[C@@H]2O[C@@]3(C)CC[C@H]4[C@H](C)CC[C@@H]1[C@@]24OO3 [ARTENIMOL]
[9]
  half-life: < 1 h
[10]
  solubility: Soluble

## C[C@H]1[C@@H](Sc2ccc3ccccc3n2)O[C@@H]2O[C@@]3(C)CC[C@H]4[C@H](C)CC[C@@H]1[C@@]24OO3
PC-3 [1]
  Activity: 39%
MDA-MB-231 [2]
  Activity: 78%
A549
  Activity: 87%
HeLa
  Activity: 63%
LNCaP
  Activity: 41%
A-431 [3]
  Activity: 44%
HepG2 [4]
  Activity: 72%

## CCCCS[C@H]1O[C@@H]2O[C@@]3(C)CC[C@H]4[C@H](C)CC[C@@H]([C@H]1C)[C@@]24OO3
PC-3 [1]
  Activity: 33%
MDA-MB-231 [2]
  Activity: 71%
A549
  Activity: 79%
HeLa
  Activity: 49%
LNCaP
  Activity: 47%
A-431 [3]
  Activity: 47%
HepG2 [4]
  Activity: 52%

## C[C@H]1[C@H](Sc2ccc3ccccc3n2)O[C@@H]2O[C@@]3(C)CC[C@H]4[C@H](C)CC[C@@H]1[C@@]24OO3
PC-3 [1]
  Activity: 33%
MDA-MB-231 [2]
  Activity: 90%
A549
  Activity: 100%
HeLa
  Activity: 87%
LNCaP
  Activity: 77%
A-431 [3]
  Activity: 93%
HepG2 [4]
  Activity: 96%

## C[C@@H]1CC[C@H]2[C@@H](C)C(=O)O[C@@H]3O[C@@]4(C)CC[C@@H]1[C@]32OO4 [ARTEMISININ]
PC-3 [11]
  Activity: Active
PC-3 [12]
  Activity: Active
PC-3 [13]
  Activity: 44.42%
PC-3 [14]
  Activity: 33.48%
PC-3 [15]
  Activity: 35.55%
PC-3 [16]
  Activity: inactive
PC-3 [17]
  Activity: Active
PC-3 [18]
  Activity: 16.07%
PC-3 [19]
  Activity: 48.38%
PC-3 [20]
  Activity: 22.1%

## CCCCS[C@@H]1O[C@@H]2O[C@@]3(C)CC[C@H]4[C@H](C)CC[C@@H]([C@H]1C)[C@@]24OO3
PC-3 [1]
  Activity: 92%
MDA-MB-231 [2]
  Activity: 90%
A549
  Activity: 96%
HeLa
  Activity: 82%
LNCaP
  Activity: 90%
A-431 [3]
  Activity: 86%
HepG2 [4]
  Activity: 92%

## C[C@H]1[C@@H](Sc2cccc(C(=O)O)c2)O[C@@H]2O[C@@]3(C)CC[C@H]4[C@H](C)CC[C@@H]1[C@@]24OO3
PC-3 [1]
  Activity: 41%
MDA-MB-231 [2]
  Activity: 97%
A549
  Activity: 89%
HeLa
  Activity: 58%
LNCaP
  Activity: 43%
A-431 [3]
  Activity: 90%
HepG2 [4]
  Activity: 60%

## COC(=O)CS[C@H]1O[C@@H]2O[C@@]3(C)CC[C@H]4[C@H](C)CC[C@@H]([C@H]1C)[C@@]24OO3
PC-3 [1]
  Activity: 44%
MDA-MB-231 [2]
  Activity: 99%
A549
  Activity: 97%
HeLa
  Activity: 80%
LNCaP
  Activity: 71%
A-431 [3]
  Activity: 77%
HepG2 [4]
  Activity: 94%

## C[C@H]1[C@H](Sc2ccc(C(=O)O)cc2)O[C@@H]2O[C@@]3(C)CC[C@H]4[C@H](C)CC[C@@H]1[C@@]24OO3
PC-3 [1]
  Activity: 84%
MDA-MB-231 [2]
  Activity: 95%
A549
  Activity: 79%
HeLa
  Activity: 60%
LNCaP
  Activity: 47%
A-431 [3]
  Activity: 58%
HepG2 [4]
  Activity: 64%
